The results in this text go back to ChEMBL document CHEMBL4808183, “Betulonic Acid Derivatives Interfering with Human Coronavirus 229E Replication via the nsp15 Endoribonuclease” (J Med Chem, 2021).

Series [1] in a line: Cytotoxicity against mock-infected human embryonic lung fibroblast cells incubated for 5 days by MTS assay. The format is cell-based. The settings on record: time 5 day. A digest of the protocol:
(§1)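 Confluent HEL cell cultures given serial compound dilutions together with HCoV-229E at MOI 100 and held 5 days at 35 °C. Virus-induced CPE was scored by microscopy. MTS reagent was then added and absorbance at 490 nm read 24 h later. EC50 was taken from the MTS or microscopic read-out and CC50 from MTS. SI = CC50/EC50, both by MTS. Mean ± SEM of three independent experiments.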
For orientation: Tetrazolium dyes change colour on reduction, which living cells bring about.

Series [2] in a line: Antiviral activity against Human coronavirus 229E infected in human embryonic lung fibroblast cells assessed as reduction in virus-induced cytopathic effect incubated for 5 days by microscopy. The format is functional, cell-based. The settings on record: 120 h. A digest of the protocol: as §1
(In general: Protection from cytopathic effect is a common read-out in antiviral testing.)

A short description of series [3]: Antiviral activity against Human coronavirus 229E infected in human embryonic lung fibroblast cells assessed as reduction in virus-induced cytopathic effect incubated for 5 days by MTS cell viability assay. The format is functional, cell-based. The settings on record: 120 h. Put shortly: as §1
Series [4] concerns Punta Toro virus. In words: Antiviral activity against Punta Toro virus. The format is functional, organism-based.
In series [5] the test system is Vesicular stomatitis virus. In words: Antiviral activity against Vesicular stomatitis virus. The format is functional, organism-based.
Series [6] relates to Coxsackievirus B4. Nature of the series: Antiviral activity against Coxsackie B4 virus. The format is functional, organism-based.
Series [7] deals with Human immunodeficiency virus. Nature of the series: Antiviral activity against HIV. The format is functional, organism-based.
Series [8] concerns Influenza A virus. In words: Antiviral activity against Influenza virus. The format is functional.
Series [9] deals with Human adenovirus 2. In words: Antiviral activity against Adenovirus. The format is functional.
Series [10] in a line: Selectivity index, ratio of CC50 for cytotoxicity against mock-infected human embryonic lung fibroblast cells incubated for 5 days by MTS assay to EC50 for antiviral activity against Human coronavirus 229E infected in human embryonic lung fibroblast cells assessed as reduction in virus-induced cytopathic effect incubated for 5 days by MTS cell viability assay. The format is toxicity, cell-based. The settings on record: time 5 day, read-out: Ratio CC50/EC50. A digest of the protocol:
as §1

Series [11] deals with Sindbis virus. In words: Antiviral activity against Sindbis virus. The format is functional, organism-based.
Series [12] relates to Herpes simplex virus unknown type. In words: Antiviral activity against Herpes simplex virus. The format is functional.
Series [13] concerns Vaccinia virus. Nature of the series: Antiviral activity against Vaccinia virus. The settings on record: Orthopoxvirus vaccinia. The format is functional, organism-based.
Series [14] has as its system Yellow fever virus. In words: Antiviral activity against Yellow fever virus. The format is functional, organism-based.
The subject of series [15] is Respiratory syncytial virus. Nature of the series: Antiviral activity against Respiratory syncytial virus. The format is functional, organism-based.
The subject of series [16] is Human respirovirus 3. In words: Antiviral activity against Parainfluenza-3 virus. The format is functional, organism-based.
Series [17] has as its system Reovirus sp. In words: Antiviral activity against Reovirus-1. The format is functional, organism-based.

The source made the active and inactive calls. The calls are words filed in the database; no cut-off is given here.

As usually defined, the CC50 is the concentration that lowers cell viability or growth by half. The EC50 is the concentration at which the effect is half-maximal. In [1], `C=C(C)[C@@H]1CC[C@]2(C(=O)O)CC[C@]3(C)[C@H](CC[C@@H]4[C@@]5(C)CCC(=O)C(C)(C)[C@@H]5CC[C@]43C)[C@@H]12` [BETUNOLIC ACID] showed a CC50 at 120 h of more than 100 µM. Besides, the EC50 in series [2] and in [3] was more than 100 µM each time.

`C=C(C)[C@@H]1CC[C@]2(C(=O)O)CC[C@]3(C)[C@H](CC[C@@H]4[C@@]5(C)Cc6nnn(Cc7ccc(N(C)C)cc7)c6C(C)(C)[C@@H]5CC[C@]43C)[C@@H]12`: the outcome in series [4], in series [5], in series [6], in series [7], in [8] and in series [9] was inactive. The outcome in series [11], in [12], in series [13], in series [14], in series [15] and in series [16] was inactive. Moreover, the result in series [17] was inactive. The molecule also returned a CC50 at 120 h in series [1] of 16 µM. The EC50 in series [2] stood at 0.51 µM; in [3] it was 0.54 µM. Moreover, in [10], the selectivity ratio at 120 h is 31.

With `C=C(C)[C@@H]1CC[C@]2(C(=O)O)CC[C@]3(C)[C@H](CC[C@@H]4[C@@]5(C)Cc6nn[nH]c6C(C)(C)[C@@H]5CC[C@]43C)[C@@H]12`, the outcome in series [4], in series [5], in series [6], in series [7], in [8] and in [9] was inactive. In addition, the result in series [11], in series [12], in [13], in series [14], in series [15] and in series [16] was inactive. The result in series [17] was inactive. The same molecule returned a CC50 at 120 h in series [1] of 8.3 µM. Besides, the EC50 came out at 3.4 µM in series [2] and 4.3 µM in series [3]. Besides, the selectivity ratio at 120 h in series [10] is 1.9.

For the molecule `C=C(C)[C@@H]1CC[C@]2(C(=O)O)CC[C@]3(C)[C@H](CC[C@@H]4[C@@]5(C)Cc6nnn(CCCCCCC)c6C(C)(C)[C@@H]5CC[C@]43C)[C@@H]12`, the outcome in series [4], in series [5], in series [6], in series [7], in series [8] and in series [9] was inactive. In addition, the outcome in series [11], in series [12], in series [13], in [14], in series [15] and in series [16] was inactive. The result in [17] was inactive. Further, the CC50 at 120 h in series [1] stood at 16 µM. The EC50 in series [2] was found to be 1.1 µM; in series [3], 2 µM. Also, the selectivity ratio at 120 h in series [10] came out at 8.

Consider `C=C(C)[C@@H]1CC[C@]2(C(=O)O)CC[C@]3(C)[C@H](CC[C@@H]4[C@@]5(C)Cc6nnn(Cc7ccccc7)c6C(C)(C)[C@@H]5CC[C@]43C)[C@@H]12`, for which the result in series [4], in series [5], in series [6], in series [7], in [8] and in [9] was inactive. In addition, the outcome in [11], in [12], in [13], in series [14], in series [15] and in series [16] was inactive. In addition, the result in series [17] was inactive. For the same molecule, in [1], half-maximal cytotoxicity (CC50 at 120 h) was put at 12 µM. In addition, the values for the EC50 in [2] and in [3] were 0.71 µM and 0.85 µM, respectively. In addition, in series [10], the selectivity ratio at 120 h was 14.

`C=C(C)[C@@H]1CC[C@]2(C(=O)O)CC[C@]3(C)[C@H](CC[C@@H]4[C@@]5(C)Cc6nnn(Cc7ccc(C)cc7)c6C(C)(C)[C@@H]5CC[C@]43C)[C@@H]12`: the outcome in series [4], in series [5], in [6], in [7], in series [8] and in series [9] was inactive. The outcome in series [11], in [12], in [13], in series [14], in [15] and in [16] was inactive. For the same molecule, the result in [17] was inactive. The molecule further gave a CC50 at 120 h in series [1] of 57 µM. Moreover, the EC50 in [2] amounted to 3.3 µM; in series [3], 6.2 µM. Besides, in series [10], the selectivity ratio at 120 h was 9.

For `C=C(C)[C@@H]1CC[C@]2(C(=O)O)CC[C@]3(C)[C@H](CC[C@@H]4[C@@]5(C)Cc6nnn([C@H](C)c7ccccc7)c6C(C)(C)[C@@H]5CC[C@]43C)[C@@H]12`, the result in [4], in series [5], in [6], in [7], in series [8] and in series [9] was inactive. In addition, the outcome in series [11], in series [12], in [13], in series [14], in series [15] and in series [16] was inactive. The outcome in [17] was inactive. In addition, in series [1], the CC50 at 120 h is more than 100 µM. Also, the figures for the EC50 in series [2] and in series [3] were 0.67 µM and 1.1 µM, respectively. In addition, the selectivity ratio at 120 h in series [10] was more than 91.

`C=C(C)[C@@H]1CC[C@]2(C(=O)O)CC[C@]3(C)[C@H](CC[C@@H]4[C@@]5(C)Cc6nnn(Cc7ccco7)c6C(C)(C)[C@@H]5CC[C@]43C)[C@@H]12`: the result in series [4], in [5], in series [6], in series [7], in [8] and in series [9] was inactive. The outcome in series [11], in series [12], in series [13], in series [14], in series [15] and in series [16] was inactive. Further, in series [17], the outcome was inactive. Moreover, the midpoint of cytotoxicity in series [1], the CC50 at 120 h, lay at 20 µM. Also, the EC50 in series [2] worked out at 1.1 µM; in [3], 2.6 µM. In [10], the selectivity ratio at 120 h came to 8.

Turning to `CC(C)[C@@H]1CC[C@]2(C)CC[C@]3(C)[C@H](CC[C@@H]4[C@@]5(C)Cc6nnn([C@@H](C)c7ccccc7)c6C(C)(C)[C@@H]5CC[C@]43C)[C@@H]12`, the result in series [4], in [5], in [6], in [7], in series [8] and in series [9] was inactive. Besides, the result in series [11], in [12], in [13], in series [14], in series [15] and in series [16] was inactive. Further, the result in [17] was inactive.

As for `C=C(C)[C@@H]1CC[C@]2(C(=O)O)CC[C@]3(C)[C@H](CC[C@@H]4[C@@]5(C)Cc6nnn(CC7CCCCC7)c6C(C)(C)[C@@H]5CC[C@]43C)[C@@H]12`, the outcome in series [4], in series [5], in series [6], in series [7], in series [8] and in series [9] was inactive. Also, the outcome in series [11], in series [12], in series [13], in series [14], in series [15] and in [16] was inactive. Moreover, the result in series [17] was inactive. It took 79 µM to reach half-maximal cytotoxicity in [1] (CC50 at 120 h). For the same molecule, the EC50 stood at 14 µM in [2] and 13 µM in series [3].

In [1], `C=C(C)[C@@H]1CC[C@]2(CO)CC[C@]3(C)[C@H](CC[C@@H]4[C@@]5(C)CC[C@H](O)C(C)(C)[C@@H]5CC[C@]43C)[C@@H]12` [BETULIN] displayed a cytotoxic concentration (CC50) at 120 h of 7.6 µM. The EC50 in [2] was 11 µM; in [3] it was more than 100 µM.
